Assay [1] in a line: inhibitors of TNFa-induced NFkB p65 translocation, primary screen, imaging, HUVEC, MLSMR starter and 10KST1 sets (AID 438;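 active = inhibition above 20% together with a positive visual image hit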;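 note: compound added about 3h40 before a 20 min TNFalpha stimulation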;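 for inhibition: signal is the nuclear over cytoplasmic p65 intensity ratio per well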). The following applies: HUVEC TNFa-induced p65 nuclear translocation; cell count: measured here: nuclei count (cytotoxicity indicator), at 2.08 µM; inhibition: at 2 µM, stronger effect = higher value, 0% TNFa-plus-vehicle, 100% no-TNFa wells.
Assay [2] can be described thus: inhibitors of E-selectin induction by TNFa, primary screen, imaging, HUVEC, immunofluorescence, MLSMR starter and 10KST1 sets (AID 487).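 For inhibition: signal is fraction of cell area covered by stained E-selectin grains.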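 For nuclei count: 100% = median nuclei count of all wells on the same plate.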 The following applies: HUVEC TNFalpha-induced E-selectin immunofluorescence imaging, at 2 µM; inhibition: stronger effect = higher value; nuclei count: measured here: cell number, toxicity.
The nature of assay [3]: DUSP6 inhibitors restoring Erk phosphorylation by chemical complementation, primary imaging in DUSP6-transfected HeLa (AID 609;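 active = compounds giving at least 50% inhibition in the cell-based MKP-3 phosphatase rescue imaging test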;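 for inhibition: phospho-Erk level distribution per well compared with pooled transfected vehicle control wells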). The conditions noted are these: HeLa MKP-3 transfected, phospho-Erk imaging KS statistic, at 10 µM, cells stimulated with TPA for 15 min.
For assay [4], the target named is Dual specificity protein phosphatase 6 (Homo sapiens) (UniProt Q16828). The description is as above. The conditions noted are these: HeLa MKP-3 transfected, phospho-Erk imaging KS statistic; at 10 µM; stronger effect = higher value; cells stimulated with TPA for 15 min.
Assay [5] has as its target Voltage-gated potassium channel subunit beta-2 (Rattus norvegicus) (UniProt P62483). The assay is described as follows: KvBeta enzyme negative modulators, primary screen, biochemical, NADPH fluorescence (AID 622;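 active = fluorescence slope higher than the sample average by over 3 SD, cut at about -0.22 in these data, passing the limit was not always enough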;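 note: slope of raw intensity against log time taken from 70 to 1610 s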). The conditions noted are these: recombinant KvBeta, 4-cyanobenzaldehyde reduction, at 10 µM, stronger effect = higher value.
For assay [6] the target is unchanged. The assay is described as follows: KvBeta positive modulators, primary screen, biochemical, NADPH fluorescence (AID 623;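 active = NADPH fluorescence slope more negative than the mean of all samples by about 3 SD, 99.7% confidence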;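 note: fluorescence intensity change per second fitted from 20 to 320 s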). The conditions noted are these: Recombinant KvBeta, NADPH fluorescence decrease slope, 10 min; at 10 µM; stronger effect = lower value.
Assay [7] concerns the target Alpha-2C adrenergic receptor (Homo sapiens) (UniProt P18825). The assay is described as follows: modulators of alpha2C/GIRK thallium flux, primary screen, cell-based, HEK293 alpha2C/GIRK1/2 (AID 624;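 active = fluorescence slope after compound addition differing from the mean of all screened samples at 99.7% confidence, in either direction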;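 note: slope of fluorescence ratio to pre-addition baseline per second over 15 to 24 s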). The conditions noted are these: thallium flux BTC fluorescence, at 10 µM, actives lie on both sides.
Assay [8] can be described thus: inhibitors of larval lipid processing in zebrafish, primary screen, whole organism, PED6 fluorescence, gall bladder and intestine (AID 686;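 active = a full or partial loss of lipid-probe fluorescence in the fish gall bladder, intestine or both, judged by eye; inactive = no fluorescence loss, or compound toxic to the fish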;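 note: larvae 5 to 7 days old with five fish per well; signal comes from phospholipase A2 cleavage of quenched PED6 carried via bile; overnight exposure to compound and PED6 before scoring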). The following applies: Zebrafish larvae PED6 lipid processing, fluorescence scoring; screened at 20 µM (by protocol). The method in brief: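 Also added: quenched phospholipase substrate PED6, 100 nM final, ingested by larvae; System: zebrafish larvae, 5-7 d; Quantity: 5 larvae per well; Compound: 20 µM single dose; Schedule: overnight compound and PED6 incubation; Read-out: visual per-well fluorescence inhibition score; Measured by: By-eye fluorescence microscopy; Medium: E3.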

Assay [9] can be described thus: inhibitors of Chlamydomonas gravitaxis, primary screen, whole organism, Chlamydomonas reinhardtii, WT vs cilia-less mutant, absorbance, 96-well (AID 463189;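 active = inhibition at or above 50% relative to wild type and mutant plate controls; inactive = inhibition below 50%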;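 note: 0% = wild type cc124 cells in DMSO and 100% = ciliumless bld1 mutant cells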). The following applies: OD600 absorbance, 2 days, at 10 µM, stronger effect = higher value.
The mark [10] stands for this setting: measured here: cell density z-score.
[11] abbreviates: measured here: nuclear c-Myc green intensity z-score.
The mark [12] stands for this setting: measured here: nuclear pErk red intensity z-score, stronger effect = higher value.

From PubChem BioAssay come the findings set out here.

By inhibition is commonly meant the drop in the measured response relative to a control, in per cent.

Active and inactive are the calls of the source.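 Rule for the calls, unless noted: active = visually confirmed hit in the image check and inhibition above 20%; inconclusive = visually confirmed hit but inhibition not above 20%; inactive = no visual hit in the image check.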

Sequence of Alpha-2C adrenergic receptor (Homo sapiens) (P18825 whole entry, looked up): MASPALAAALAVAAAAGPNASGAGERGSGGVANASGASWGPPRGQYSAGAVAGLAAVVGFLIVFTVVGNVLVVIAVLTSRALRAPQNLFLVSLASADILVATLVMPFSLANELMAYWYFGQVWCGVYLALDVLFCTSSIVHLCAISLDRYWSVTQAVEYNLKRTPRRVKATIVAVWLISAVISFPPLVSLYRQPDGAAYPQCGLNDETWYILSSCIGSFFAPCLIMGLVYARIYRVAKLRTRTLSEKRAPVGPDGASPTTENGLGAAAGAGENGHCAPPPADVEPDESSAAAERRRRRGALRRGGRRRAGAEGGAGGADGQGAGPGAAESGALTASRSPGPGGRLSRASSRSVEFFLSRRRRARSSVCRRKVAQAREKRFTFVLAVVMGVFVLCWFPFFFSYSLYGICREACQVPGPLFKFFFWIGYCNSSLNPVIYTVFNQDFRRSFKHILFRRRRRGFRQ
Sequence of Dual specificity protein phosphatase 6 (Homo sapiens) (Q16828 whole entry, looked up): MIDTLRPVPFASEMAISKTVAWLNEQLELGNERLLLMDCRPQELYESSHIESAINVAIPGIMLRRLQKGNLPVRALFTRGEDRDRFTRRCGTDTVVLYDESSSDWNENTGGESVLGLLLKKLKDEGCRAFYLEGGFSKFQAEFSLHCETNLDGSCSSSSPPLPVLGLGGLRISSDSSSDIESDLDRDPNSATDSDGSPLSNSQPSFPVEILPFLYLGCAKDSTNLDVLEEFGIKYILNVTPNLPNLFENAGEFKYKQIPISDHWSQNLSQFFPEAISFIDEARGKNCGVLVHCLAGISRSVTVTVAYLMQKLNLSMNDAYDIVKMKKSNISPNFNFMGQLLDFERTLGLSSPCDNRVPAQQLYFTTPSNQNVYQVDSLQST
Sequence of Voltage-gated potassium channel subunit beta-2 (Rattus norvegicus) (P62483 whole entry, looked up): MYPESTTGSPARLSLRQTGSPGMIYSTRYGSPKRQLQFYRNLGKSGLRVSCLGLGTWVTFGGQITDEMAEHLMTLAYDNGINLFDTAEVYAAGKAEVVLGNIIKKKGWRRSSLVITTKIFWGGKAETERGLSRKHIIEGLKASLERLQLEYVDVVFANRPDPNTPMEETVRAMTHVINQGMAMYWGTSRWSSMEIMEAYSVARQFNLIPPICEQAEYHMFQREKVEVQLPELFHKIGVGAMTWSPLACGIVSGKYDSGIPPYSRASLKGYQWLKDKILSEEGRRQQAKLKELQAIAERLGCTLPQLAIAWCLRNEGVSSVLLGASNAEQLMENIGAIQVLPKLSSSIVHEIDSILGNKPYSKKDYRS

On to `CCNc1nc(Oc2ccccc2)nc(OC(C)C(=O)OCC)n1` (stereo not drawn), for which the cell count in assay [1] came out at 674. Further, the inhibition in assay [1] is 1.4% (inactive); in assay [2], -19.3% (inactive); in [4], -2.07% (inactive); in [9] it was -3.35% (inactive). In addition, the nuclei count in assay [2] is 172%. The z-score is -0.682 in assay [3] (setting [10]), -0.0206 in assay [3] (setting [11]) and 2.56 in assay [3] (setting [12]). The fluorescence slope in assay [5] is -0.532 (inactive). The NADPH fluorescence slope in assay [6] is -6.7e-05 (inactive). Besides, the slope in assay [7] was 0.00506 (inactive). Also, the call in assay [8] was inactive.

As to `CC1(C)CC(=O)C2=C(C1)N(Cc1ccco1)C(=O)C2(O)C(F)(F)F` (stereo not drawn), the cell count in assay [1] is 502. Further, the inhibition was -2.4% (inactive) in assay [1], -124% (inactive) in [2], -12.3% (inactive) in assay [4] and 20.3% (inactive) in assay [9]. In addition, in assay [2], the nuclei count is 132%. The z-score in assay [3] (setting [10]) is -0.0541; in assay [3] (setting [11]), -0.87; in [3] (setting [12]), -0.763. The fluorescence slope in assay [5] was -0.467 (inactive). Further, the NADPH fluorescence slope in assay [6] was -6.1e-05 (inactive). For the same compound, the slope in assay [7] is 0.00641 (inactive). For the same compound, the outcome in assay [8] was inactive.

As for `CC(C)C1C(C#N)=C(N)Oc2n[nH]c(C(C)(C)C)c21` (stereo not drawn), the cell count in assay [1] was determined as 391. Besides, the inhibition in [1] was -8.2% (inactive); in [2], -118% (inactive); in assay [4], -2.91% (inactive); in [9], -1.5% (inactive). This compound showed a nuclei count in assay [2] of 157%. For the same compound, the results for the z-score in assay [3] (setting [10]), in assay [3] (setting [11]) and in [3] (setting [12]) were 0.159, 1.21 and -1.21, respectively. Moreover, the fluorescence slope in assay [5] was -0.429 (inactive). Also, in assay [6], the NADPH fluorescence slope was -4.6e-05 (inactive). In addition, the slope in assay [7] was 0.00626 (inactive). Moreover, in [8], the outcome was inactive.

Consider `O=C(O)c1cc2n(n1)C(C(F)(F)F)CC(c1ccccc1)N2` (stereo not drawn), for which the cell count in assay [1] worked out at 514. The inhibition in [1] was -9.8% (inactive); in [2], -120% (inactive); in [4] it was 3.66% (inactive); in assay [9], -2% (inactive). The same compound yielded a nuclei count in assay [2] of 117%. Besides, the z-score in [3] (setting [10]) was -1.15; in assay [3] (setting [11]) it was -0.827; in assay [3] (setting [12]), 0.269. Besides, the fluorescence slope in assay [5] is -0.503 (inactive). Besides, the NADPH fluorescence slope in assay [6] is -0.000107 (inactive). Also, in [7], the slope is 0.00535 (inactive). Further, the compound was called inactive in assay [8].

As to `CCOC(=O)NC(O)C(=O)c1cccs1` (stereo not drawn), the cell count in [1] is 507. Also, the inhibition is -20.3% (inactive) in assay [1], -205% (inactive) in assay [2], 22.3% (inactive) in [4] and 16.4% (inactive) in [9]. Also, in [2], the nuclei count was 153%. For the same compound, the z-score in [3] (setting [10]) was 1.4; in [3] (setting [11]), -0.239; in assay [3] (setting [12]), -0.163. The fluorescence slope in [5] is -0.5 (inactive). Moreover, the NADPH fluorescence slope in assay [6] was -0.000158 (inactive). In assay [7], the slope is 0.00426 (inactive). For the same compound, the compound was classed as inactive in assay [8].

Regarding `Cc1nc(NCCN)c(C#N)c2c1COC(C)(C)C2`, in assay [1], the cell count was 666. The inhibition was -1.2% (inactive) in assay [1], -117% (inactive) in [2], 1.75% (inactive) in assay [4] and 1.63% (inactive) in [9]. The same compound gave a nuclei count in [2] of 165%. Besides, the z-score was -0.432 in assay [3] (setting [10]), -0.111 in [3] (setting [11]) and -0.818 in assay [3] (setting [12]). Further, the fluorescence slope in assay [5] was -0.506 (inactive). Besides, the NADPH fluorescence slope in [6] was -1.4e-06 (inactive). Moreover, the slope in assay [7] is 0.00551 (inactive). Besides, the compound was called inactive in [8].

`COC(=O)c1ccccc1N1C(=O)[C@@H]2C(c3ccc(Br)cc3)=NO[C@@H]2C1=O`: the cell count in assay [1] turned out to be 269. Further, the inhibition in [1] was -12.6% (inactive); in assay [2] it was 0.3% (inactive); in assay [4] it was 1.75% (inactive); in assay [9], -19.6% (inactive). The nuclei count in assay [2] was found to be 89.9%. In addition, the z-score in assay [3] (setting [10]) is -0.914; in assay [3] (setting [11]), 2.06; in assay [3] (setting [12]), -1.22. The fluorescence slope in assay [5] is -0.458 (inactive). Also, the NADPH fluorescence slope in assay [6] is -7.9e-05 (inactive). Besides, the slope in assay [7] was 0.00516 (inactive). Moreover, in [8], the compound was classed as inactive.

Take `COC(=O)CC1=NC(=O)CS1`: the cell count in assay [1] turned out to be 690. In addition, the inhibition in assay [1] was -4.3% (inactive); in assay [2] it was -84.4% (inactive); in [4], -7.28% (inactive); in [9], -1.11% (inactive). The compound further yielded a nuclei count in assay [2] of 164%. Also, the z-score in [3] (setting [10]) is -1.27; in [3] (setting [11]), 0.428; in assay [3] (setting [12]) it was 1.11. In assay [5], the fluorescence slope was -0.41 (inactive). The NADPH fluorescence slope in [6] is -8.9e-06 (inactive). Further, the slope in assay [7] is 0.00544 (inactive). Moreover, the compound was called inactive in assay [8].

Turning to `COc1ccc2c(c1OC)C(=O)N1c3ccccc3C(=O)N(c3ccccc3)C21` (stereo not drawn), the cell count in assay [1] was determined as 475. In addition, the inhibition in assay [1] was -9.6% (inactive); in assay [2], -84.9% (inactive); in assay [4] it was 2.46% (inactive); in assay [9] it was 3.79% (inactive). This compound also displayed a nuclei count in assay [2] of 169%. Also, the results for the z-score in [3] (setting [10]), in assay [3] (setting [11]) and in [3] (setting [12]) were 0.407, -0.0149 and -0.273, respectively. For the same compound, the fluorescence slope in [5] is -0.319 (inactive). For the same compound, in [6], the NADPH fluorescence slope is -5.5e-06 (inactive). For the same compound, the slope in assay [7] is 0.00449 (inactive). For the same compound, the outcome in [8] was inactive.

Take `CC1(C)CC(=O)C(CCCN2C(=O)c3ccccc3C2=O)C(=O)C1`: the cell count in [1] was found to be 527. Besides, the inhibition was 0.1% (inactive) in [1], 10.1% (inactive) in [2], -5.26% (inactive) in [4] and 18% (inactive) in assay [9]. In addition, in assay [2], the nuclei count came out at 93.2%. The z-score in assay [3] (setting [10]) was -0.253; in [3] (setting [11]), 0.312; in assay [3] (setting [12]), -1.11. In assay [5], the fluorescence slope was -0.379 (inactive). Also, the NADPH fluorescence slope in assay [6] is -1.5e-05 (inactive). Moreover, the slope in assay [7] is 0.00431 (inactive). Further, in [8], the outcome was inactive.

Turning to `CC1(C)Cc2c(sc(NC(=O)c3ccc(Br)o3)c2C#N)CO1`, the cell count in assay [1] turned out to be 406. Also, the inhibition in assay [1] is -17.8% (inactive); in assay [2], -330% (inactive); in assay [4], 7.48% (inactive); in assay [9], 8.5% (inactive). In addition, the nuclei count in assay [2] is 140%. The z-score in [3] (setting [10]) was 0.838; in assay [3] (setting [11]), -0.788; in [3] (setting [12]) it was -0.494. In addition, the fluorescence slope in assay [5] was -0.371 (inactive). The NADPH fluorescence slope in assay [6] was -1.6e-05 (inactive). Besides, the slope in assay [7] is 0.00697 (inactive). In assay [8], the result was inactive.
